{"source": "ChEMBL document CHEMBL4138271", "about": "“Crystal Structures and Human Leukemia Cell Apoptosis Inducible Activities of Parthenolide Analogues Isolated from Piptocoma rufescens” (J Nat Prod, 2018)", "key": {"[1]": {"tested_on": "EOL1", "assay": "Synergistic antileukemic activity against human EOL-1 cells assessed as concentration required for <= 75% cell survival after 72 hrs in presence of midostaurin by CellTiter 96 AQueous One solution cell proliferation assay", "type": "functional"}, "[2]": {"tested_on": "MOLM-13", "assay": "Induction of apoptosis in human MOLM13 cells assessed as live cells at 5 uM after 24 hrs by Annexin-V FITC/7-AAD staining based flow cytometric method (reference value: 86.8%)", "type": "functional"}, "[3]": {"tested_on": "MOLM-13", "assay": "Induction of apoptosis in human MOLM13 cells assessed as early apoptotic cells at 2.5 uM after 24 hrs by Annexin-V FITC/7-AAD staining based flow cytometric method (reference value: 11.8%)", "type": "functional"}, "[4]": {"tested_on": "EOL1", "assay": "Induction of apoptosis in human EOL-1 cells assessed as live cells at 5 uM after 24 hrs by Annexin-V FITC/7-AAD staining based flow cytometric method (reference value: 97.5%)", "type": "functional"}, "[5]": {"tested_on": "MOLM-13", "assay": "Induction of apoptosis in human MOLM13 cells assessed as necrotic cells at 5 uM after 24 hrs by Annexin-V FITC/7-AAD staining based flow cytometric method (reference value: 0%)", "type": "functional"}, "[6]": {"tested_on": "EOL1", "assay": "Induction of apoptosis in human EOL-1 cells assessed as live cells at 2.5 uM after 24 hrs by Annexin-V FITC/7-AAD staining based flow cytometric method (reference value: 97.5%)", "type": "functional"}, "[7]": {"tested_on": "MOLM-13", "assay": "Induction of apoptosis in human MOLM13 cells assessed as late apoptotic cells at 2.5 uM after 24 hrs by Annexin-V FITC/7-AAD staining based flow cytometric method (reference value: 1.43%)", "type": "functional"}, "[8]": {"tested_on": "HT-29", "assay": "Cytotoxicity against human HT-29 cells after 72 hrs by MTS assay", "type": "functional, cell-based", "conditions": "HT-29, 72 h"}, "[9]": {"tested_on": "MOLM-13", "assay": "Induction of apoptosis in human MOLM13 cells assessed as live cells at 2.5 uM after 24 hrs by Annexin-V FITC/7-AAD staining based flow cytometric method (reference value: 86.8%)", "type": "functional"}, "[10]": {"tested_on": "EOL1", "assay": "Induction of apoptosis in human EOL-1 cells assessed as late apoptotic cells at 2.5 uM after 24 hrs by Annexin-V FITC/7-AAD staining based flow cytometric method (reference value: 0.535%)", "type": "functional"}, "[11]": {"tested_on": "MOLM-13", "assay": "Induction of apoptosis in human MOLM13 cells assessed as necrotic cells at 2.5 uM after 24 hrs by Annexin-V FITC/7-AAD staining based flow cytometric method (reference value: 0%)", "type": "functional"}, "[12]": {"tested_on": "MOLM-13", "assay": "Induction of apoptosis in human MOLM13 cells assessed as necrotic cells at 1.3 uM after 24 hrs by Annexin-V FITC/7-AAD staining based flow cytometric method (reference value: 0%)", "type": "functional"}, "[13]": {"tested_on": "EOL1", "assay": "Induction of apoptosis in human EOL-1 cells assessed as necrotic cells at 1.3 uM after 24 hrs by Annexin-V FITC/7-AAD staining based flow cytometric method (reference value: 0.032%)", "type": "functional"}, "[14]": {"tested_on": "MOLM-13", "assay": "Synergistic antileukemic activity against human MOLM13 cells assessed as concentration required for <= 75% cell survival after 72 hrs in presence of midostaurin by CellTiter 96 AQueous One solution cell proliferation assay", "type": "functional"}, "[15]": {"tested_on": "MOLM-13", "assay": "Induction of apoptosis in human MOLM13 cells assessed as early apoptotic cells at 5 uM after 24 hrs by Annexin-V FITC/7-AAD staining based flow cytometric method (reference value: 11.8%)", "type": "functional"}, "[16]": {"tested_on": "EOL1", "assay": "Induction of apoptosis in human EOL-1 cells assessed as caspase-3 activation at 10 uM after 72 hrs by immunoblotting analysis", "type": "functional, cell-based", "outline": "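EOL-1 cells (RPMI 1640, 10% FBS, 37 °C, 5% CO2) exposed 72 h; compounds at 10 μM, PKC412 at 10 nM. Harvested, PBS-washed, lysed in hypertonic NP-40 buffer with protease/phosphatase inhibitors; SDS-PAGE, PVDF transfer, rabbit monoclonal cleaved caspase-3 (Asp175) antibody 12 h, secondary 1 h, chemiluminescent detection; β-actin loading control. Representative blots of three independent experiments.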"}, "[17]": {"tested_on": "EOL1", "assay": "Induction of apoptosis in human EOL-1 cells assessed as live cells at 1.3 uM after 24 hrs by Annexin-V FITC/7-AAD staining based flow cytometric method (reference value: 97.5%)", "type": "functional"}, "[18]": {"tested_on": "MOLM-13", "assay": "Induction of apoptosis in human MOLM13 cells assessed as late apoptotic cells at 1.3 uM after 24 hrs by Annexin-V FITC/7-AAD staining based flow cytometric method (reference value: 1.43%)", "type": "functional"}, "[19]": {"tested_on": "EOL1", "assay": "Induction of apoptosis in human EOL-1 cells assessed as early apoptotic cells at 2.5 uM after 24 hrs by Annexin-V FITC/7-AAD staining based flow cytometric method (reference value: 1.94%)", "type": "functional"}, "[20]": {"tested_on": "EOL1", "assay": "Induction of apoptosis in human EOL-1 cells assessed as early apoptotic cells at 5 uM after 24 hrs by Annexin-V FITC/7-AAD staining based flow cytometric method (reference value: 1.94%)", "type": "functional"}, "[21]": {"tested_on": "MOLM-13", "assay": "Induction of apoptosis in human MOLM13 cells assessed as late apoptotic cells at 5 uM after 24 hrs by Annexin-V FITC/7-AAD staining based flow cytometric method (reference value: 1.43%)", "type": "functional"}, "[22]": {"tested_on": "EOL1", "assay": "Induction of apoptosis in human EOL-1 cells assessed as necrotic cells at 2.5 uM after 24 hrs by Annexin-V FITC/7-AAD staining based flow cytometric method (reference value: 0.032%)", "type": "functional"}, "[23]": {"tested_on": "EOL1", "assay": "Induction of apoptosis in human EOL-1 cells assessed as late apoptotic cells at 1.3 uM after 24 hrs by Annexin-V FITC/7-AAD staining based flow cytometric method (reference value: 0.535%)", "type": "functional"}, "[24]": {"tested_on": "MOLM-13", "assay": "Cytotoxicity against human MOLM13 cells after 72 hrs by MTS assay", "type": "functional, cell-based", "conditions": "MOLM-13, 72 h"}, "[25]": {"biological_target": "Transcription factor p65 (Homo sapiens) (UniProt Q04206)", "sequence (Q04206 whole entry)": "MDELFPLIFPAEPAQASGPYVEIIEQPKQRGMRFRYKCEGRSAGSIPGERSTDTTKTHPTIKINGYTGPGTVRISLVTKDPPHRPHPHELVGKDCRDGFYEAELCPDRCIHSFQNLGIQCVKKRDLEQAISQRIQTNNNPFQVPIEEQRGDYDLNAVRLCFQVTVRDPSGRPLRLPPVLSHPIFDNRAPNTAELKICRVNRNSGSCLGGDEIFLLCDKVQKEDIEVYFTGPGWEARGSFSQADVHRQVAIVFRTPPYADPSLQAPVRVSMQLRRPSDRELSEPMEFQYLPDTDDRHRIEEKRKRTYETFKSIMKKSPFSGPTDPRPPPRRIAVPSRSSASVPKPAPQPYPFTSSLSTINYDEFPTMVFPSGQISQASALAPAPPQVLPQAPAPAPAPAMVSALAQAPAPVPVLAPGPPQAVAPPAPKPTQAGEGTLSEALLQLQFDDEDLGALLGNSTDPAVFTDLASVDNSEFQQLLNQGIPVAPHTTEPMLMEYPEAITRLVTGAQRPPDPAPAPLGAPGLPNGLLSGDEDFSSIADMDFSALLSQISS", "assay": "Inhibition of NFkappaB p65 in human MOLM13 cells at 10 uM after 72 hrs by immunoblotting method", "type": "cell-based", "outline": "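MOLM-13 or EOL-1 cells treated 72 h at 10 μM. Cells washed in ice-cold PBS and lysed in hypertonic NP-40 buffer (10 mM HEPES pH 7.5, 0.5 M NaCl) with protease/phosphatase inhibitors. Protein measured by BCA; SDS-PAGE onto PVDF. Probed 12 h with rabbit monoclonal NF-κB-p65 antibody, goat β-actin as loading control, then chemiluminescence. Blots representative of three independent experiments.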"}, "[26]": {"tested_on": "MOLM-13", "assay": "Induction of apoptosis in human MOLM13 cells assessed as live cells at 1.3 uM after 24 hrs by Annexin-V FITC/7-AAD staining based flow cytometric method (reference value: 86.8%)", "type": "functional"}, "[27]": {"tested_on": "EOL1", "assay": "Induction of apoptosis in human EOL-1 cells assessed as early apoptotic cells at 1.3 uM after 24 hrs by Annexin-V FITC/7-AAD staining based flow cytometric method (reference value: 1.94%)", "type": "functional"}, "[28]": {"tested_on": "MOLM-13", "assay": "Induction of apoptosis in human MOLM13 cells assessed as early apoptotic cells at 1.3 uM after 24 hrs by Annexin-V FITC/7-AAD staining based flow cytometric method (reference value: 11.8%)", "type": "functional"}, "[29]": {"tested_on": "EOL1", "assay": "Cytotoxicity against human EOL-1 cells after 72 hrs by MTS assay", "type": "functional, cell-based", "conditions": "EOL1, 72 h"}, "[30]": {"tested_on": "EOL1", "assay": "Induction of apoptosis in human EOL-1 cells assessed as late apoptotic cells at 5 uM after 24 hrs by Annexin-V FITC/7-AAD staining based flow cytometric method (reference value: 0.535%)", "type": "functional"}, "[31]": {"tested_on": "EOL1", "assay": "Induction of apoptosis in human EOL-1 cells assessed as necrotic cells at 5 uM after 24 hrs by Annexin-V FITC/7-AAD staining based flow cytometric method (reference value: 0.032%)", "type": "functional"}, "[32]": {"tested_on": "MOLM-13", "assay": "Induction of apoptosis in human MOLM13 cells assessed as caspase-3 activation at 10 uM after 72 hrs by immunoblotting analysis", "type": "functional, cell-based", "outline": "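MOLM-13 cells treated 72 h with test compounds at 10 μM or PKC412 at 10 nM. Cells washed in ice-cold PBS, lysed at 10^8 cells/mL in NP-40 hypertonic buffer (pH 7.5) with protease/phosphatase inhibitors, then run on SDS-PAGE and PVDF. Blots probed 12 h with rabbit monoclonal cleaved caspase-3 (Asp175), β-actin as loading control. Representative of three independent experiments.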"}}, "note": "pIC50: −log10 of the molar value. Calls of active or inactive are those of the source. The rule behind the calls is not given here.", "data": [{"smiles": "C=C1C(=O)O[C@@H]2C[C@@H](C)/C=C\\C(=O)[C@](C)(OC(C)=O)C[C@H](OC(=O)/C(C)=C\\C)[C@@H]12", "values": [{"measurement": "Activity", "setting": "[1]", "result": 2.5, "unit": "µM"}, {"measurement": "Activity", "setting": "[2]", "result": 0.583, "unit": "%"}, {"measurement": "Activity", "setting": "[3]", "result": 10.5, "unit": "%"}, {"measurement": "Activity", "setting": "[4]", "result": 2.79, "unit": "%"}, {"measurement": "Activity", "setting": "[5]", "result": 25.5, "unit": "%"}, {"measurement": "Activity", "setting": "[6]", "result": 63.8, "unit": "%"}, {"measurement": "Activity", "setting": "[7]", "result": 2.77, "unit": "%"}, {"measurement": "pIC50", "setting": "[8]", "result": 5.92}, {"measurement": "Activity", "setting": "[9]", "result": 86.5, "unit": "%"}, {"measurement": "Activity", "setting": "[10]", "result": 32.1, "unit": "%"}, {"measurement": "Activity", "setting": "[11]", "result": 0.276, "unit": "%"}, {"measurement": "Activity", "setting": "[12]", "result": 0.147, "unit": "%"}, {"measurement": "Activity", "setting": "[13]", "result": 0.053, "unit": "%"}, {"measurement": "Activity", "setting": "[14]", "result": 1.9, "unit": "µM"}, {"measurement": "Activity", "setting": "[15]", "result": 0.349, "unit": "%"}, {"measurement": "Activity", "setting": "[16]", "result": "Active"}, {"measurement": "Activity", "setting": "[17]", "result": 96.7, "unit": "%"}, {"measurement": "Activity", "setting": "[18]", "result": 1.28, "unit": "%"}, {"measurement": "Activity", "setting": "[19]", "result": 1.33, "unit": "%"}, {"measurement": "Activity", "setting": "[20]", "result": 0.031, "unit": "%"}, {"measurement": "Activity", "setting": "[21]", "result": 73.6, "unit": "%"}, {"measurement": "Activity", "setting": "[22]", "result": 2.72, "unit": "%"}, {"measurement": "Activity", "setting": "[23]", "result": 1.36, "unit": "%"}, {"measurement": "pIC50", "setting": "[24]", "result": 5.37}, {"measurement": "inhibition", "setting": "[25]", "result": "Active"}, {"measurement": "Activity", "setting": "[26]", "result": 90.8, "unit": "%"}, {"measurement": "Activity", "setting": "[27]", "result": 1.87, "unit": "%"}, {"measurement": "Activity", "setting": "[28]", "result": 7.82, "unit": "%"}, {"measurement": "pIC50", "setting": "[29]", "result": 5.37}, {"measurement": "Activity", "setting": "[30]", "result": 92.9, "unit": "%"}, {"measurement": "Activity", "setting": "[31]", "result": 4.73, "unit": "%"}, {"measurement": "Activity", "setting": "[32]", "result": "Active"}]}]}
